The RNAGym collection of RNA variant scans (doi:10.1126/science.aae0568)
Variants at the floor of the assay were thinned out.

B1: tRNA (parent)
chain: GUUCCGUUGGCGUAAUGGUAACGCGUCUCCCUCCUAAGGAGAAGACUGCGGGUUCGAGUCCCGUACGGAACG

Variants of: B1
Assay: yeast fitness relative to wild type (ratio to wild type); higher = fitter; tRNA-Arg(CCU), competitive growth, 37 C, YPD
Procedure, shortened: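 The tRNA-Arg(CCU) gene variants were made by chemical synthesis with a 3% per-site mutation rate at 69 sites and inserted at the native genomic locus of Saccharomyces cerevisiae. After pooling, the strains were competed in YPD at 37°C for 24 hours in six parallel replicates. Gene amplicons from the start population and each end population were read by 100-nucleotide paired-end sequencing, and Darwinian fitness relative to wild type was taken from genotype frequency changes. Genotypes needed ≥ 100 starting reads, and estimates < 0.5 were set to 0.5.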
In the case of C4G G41U C61A C66U, the yeast fitness is reported as at most 0.5. For G6A U13G, the yeast fitness was 0.731. For C4U A14G A36C C46G C62U, the yeast fitness was at most 0.5. For C11U A14G G23A, the yeast fitness was 0.504. Variant U19G U28G has a yeast fitness of 0.551. Variant G9A C22A C33G U35A C55U has a yeast fitness of at most 0.5. In the case of C22G A40C, the yeast fitness is reported as 0.68. For C5A U7C C49A A69C, the yeast fitness was at most 0.5. G10A A36G showed a yeast fitness of 0.664. For A15C U28C G48C, the yeast fitness was at most 0.5. With U16A U53A A57G the yeast fitness was at most 0.5. With U2G A14C A65C the yeast fitness was at most 0.5. With A36C C62G the yeast fitness was 0.575. In the case of A45C C55U A69C, the yeast fitness is reported as at most 0.5. C4A G17C gave a yeast fitness of 0.629. Variant C29A A57U has a yeast fitness of at most 0.5. U3A A14C A20C U64A gave a yeast fitness of at most 0.5. C11A U13A C31G C55U gave a yeast fitness of at most 0.5. For A40U U53G, the yeast fitness was 0.638. For U26C C27U U54G G56A, the yeast fitness was 0.54. With U3A C29G G50A the yeast fitness was at most 0.5. For U16C G17C C22G, the yeast fitness was 0.534. In the case of U2G C62U, the yeast fitness is reported as 0.863. In the case of A20C C34G A69U, the yeast fitness is reported as 0.549. U3A C62A showed a yeast fitness of 0.727. For C33U C61A, the yeast fitness was 0.52. C30A C55A C62A showed a yeast fitness of at most 0.5. A14U C60G A70C showed a yeast fitness of at most 0.5. G18C A42U G48C U64C gave a yeast fitness of at most 0.5. In the case of A45G C55U G67A, the yeast fitness is reported as 0.656. Variant C24G C62U A65G has a yeast fitness of 0.558. C61U A69U A70U showed a yeast fitness of 0.678. In the case of U13A A15G U16G A57G C61A, the yeast fitness is reported as at most 0.5. In the case of A21C C30G, the yeast fitness is reported as 0.6. Work on A21U C24G U28A U59A yielded a yeast fitness of at most 0.5. Variant C11A C27U C31U C34G A40G G63C has a yeast fitness of at most 0.5. For G25A G56A A69C, the yeast fitness was 0.773. U28C U35G A69C showed a yeast fitness of at most 0.5. Work on A14C G18A A20U yielded a yeast fitness of at most 0.5. In the case of A43U C49G C55G, the yeast fitness is reported as 0.988. For U32G A57C C62G C66G, the yeast fitness was 0.567. Work on C22G C29G G68C yielded a yeast fitness of at most 0.5. C49G G63C G68C showed a yeast fitness of at most 0.5. C34U G48A gave a yeast fitness of 0.798. Variant G6C U7C G9C A65G has a yeast fitness of at most 0.5. Variant A20G U28C C62A has a yeast fitness of at most 0.5. For C11U A15U G38A G56A, the yeast fitness was at most 0.5. Variant U13G C55A has a yeast fitness of 0.502. With C4G C5G C29G the yeast fitness was at most 0.5. In the case of U3A A15C G44A A57U, the yeast fitness is reported as at most 0.5. C4G C49U U59C showed a yeast fitness of 0.576. In the case of A36C U47A G48C U54G A65C, the yeast fitness is reported as 0.6. C5A C24G C29G A40C A43U U47A C60A gave a yeast fitness of at most 0.5. A15U G25A C55G showed a yeast fitness of 0.555. Work on C4U A14U C46U yielded a yeast fitness of 0.577. Variant U3C G12A C24A A36U C61U G67U has a yeast fitness of 0.55. C5U A43G A69C showed a yeast fitness of 0.72. With G12C G17A C34G A40U A42U G67C the yeast fitness was at most 0.5. Variant A45U A69U has a yeast fitness of 1.05. G25C C31G G51C A65U gave a yeast fitness of at most 0.5. In the case of C22U C24U G51C, the yeast fitness is reported as at most 0.5. U26C C46A U47G G50A gave a yeast fitness of 0.541. Work on C4U A45G yielded a yeast fitness of 0.856. In the case of A20C C31G G48A G50C C60G, the yeast fitness is reported as 0.722. A20U C27G C29U showed a yeast fitness of at most 0.5. In the case of G6A G44A G56A, the yeast fitness is reported as 0.649. In the case of C30U A65C, the yeast fitness is reported as 0.841. C22U U47G showed a yeast fitness of 0.611. For U2A G6A C11G C49U U54C G58C, the yeast fitness was at most 0.5. Work on U3A U7A A43C G56A yielded a yeast fitness of at most 0.5. C5G G6C A21U showed a yeast fitness of 0.544. In the case of C27G A42U, the yeast fitness is reported as 0.721. C4U A43G G68C showed a yeast fitness of 0.553. For U3G U13C C33G, the yeast fitness was at most 0.5. For A15U C24U C27U, the yeast fitness was at most 0.5. In the case of A21G C33G G38A A69C, the yeast fitness is reported as at most 0.5. C11U U19C C27G showed a yeast fitness of 0.66. C4G C31A C61U gave a yeast fitness of at most 0.5. C34G A42C C62G showed a yeast fitness of 0.631. Work on G10C A15U C29G U35A A36C A65G C66G yielded a yeast fitness of at most 0.5. Variant A20U C33A has a yeast fitness of 0.653. In the case of C24U A42U G52C, the yeast fitness is reported as 0.578. For G12C C22U A40C G52C G67A, the yeast fitness was at most 0.5. With G18A U47C the yeast fitness was 0.728.
